The source made the active and inactive calls. No cut-off for these calls is given here.
Experiments:
[1] = Increase in adriamycin uptake in human MCF7/ADR cells at 10 uM after 2.5 hrs by fluorescence spectrophotometry; type: ADME, cell-based; details: nci/adr-res
Summary of the method: (§1)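 2 × 10^5 MCF-7/ADM or K562/ADM cells were co-incubated 2.5 h with ADM plus peptide, or with verapamil as comparator. After washing in cold PBS, cells were lysed in 0.75 M HCl/0.2% Triton X-100 in isopropanol. Lysate ADM fluorescence was measured by spectrofluorometry at ex 460/em 610 nm.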

[2] = Increase in adriamycin uptake in human MCF7/ADR cells at 10 uM after 2.5 hrs by fluorescence microscopy; type: ADME, cell-based; details: nci/adr-res
Summary of the method: (§2)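 2 × 10^5 MCF-7/ADM or K562/ADM cells were co-incubated 2.5 h with ADM plus peptide, or with verapamil as comparator. Cells were washed with cold PBS and ADM fluorescence was imaged by fluorescence microscopy.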

[3] = system: K562/Adr; assay: Potentiation of adriamycin-induced cytotoxicity against human K562/ADR cells at 10 uM after 48 hrs by MTT assay; type: functional, cell-based
Summary of the method: (§3)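 ADM-resistant MCF-7/ADM or K562/ADM cells, grown in RPMI1640 with 10% FBS at 37 °C and 5% CO2, were seeded at 1 × 10^4 per well and held 24 h. Fixed peptide was added, followed by graded ADM concentrations, for 48 h. MTT was then given for 4 h at 37 °C, formazan dissolved in DMSO and absorbance read at 570 nm. Verapamil served as positive control.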

[4] = Increase in adriamycin uptake in human K562/ADR cells at 10 uM after 2.5 hrs by fluorescence microscopy; type: ADME, cell-based; summary of the method: as §2
[5] = Increase in adriamycin uptake in human K562/ADR cells at 10 uM after 2.5 hrs by fluorescence spectrophotometry; type: ADME, cell-based; summary of the method: as §1
[6] = system: NCI/ADR-RES; assay: Potentiation of adriamycin-induced cytotoxicity against human MCF7/ADR cells at 10 uM after 48 hrs by MTT assay; type: functional, cell-based; summary of the method: as §3
[7] = Retention time of the compound by UPLC method; type: physicochemical
[8] = Cytotoxicity against human GES-1 cells after 48 hrs by MTT assay; type: cell-based; details: GES1, 48 h
Summary of the method: (§4)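 Cells grown in RPMI1640 with 10% heat-inactivated FBS and 1% penicillin-streptomycin at 37 °C, 5% CO2. Log-phase cells were seeded at 5 × 10^3/well 24 h before treatment, exposed to a range of peptide concentrations for 48 h, then given MTT for 4 h. Formazan was dissolved in DMSO and A490 read. Survival was computed relative to untreated wells, and IC50 taken from the survival curve.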

[9] = system: MCF7; assay: Induction of cytochrome c release in extracellular region of human MCF7 cells at 8 uM incubated for 2 hrs by ELISA method (reference value: 15.7 +/- 0.77 ng); type: functional
[10] = Toxicity in rabbit erythrocytes assessed as induction of hemolysis at 160 uM incubated for 1 hr by microplate reader assay; type: cell-based, Oryctolagus cuniculus; details: erythrocyte
Summary of the method: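 Rabbit red blood cells in PBS were mixed 1:1 by volume with peptide solution and incubated 1 h at 37 °C, then spun at 1000 g for 5 min. Hemoglobin in the supernatant was read at 540 nm. PBS defined 0% hemolysis and 0.1% Triton X-100 defined 100%.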

[11] = system: MCF7; assay: Induction of cell membrane morphology changes in human MCF7 cells at 8 uM incubated for 30 mins by scanning electron microscopy; type: functional, cell-based
Summary of the method: (§5)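 MCF-7 cells were grown 24 h on coverslips at 1 × 10^5/well and exposed to peptide for 30 min. Cells were gently PBS-washed, fixed in 2.5% glutaraldehyde, and examined by scanning electron microscopy.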

[12] = system: K562/Adr; assay: Potentiation of adriamycin-induced cytotoxicity against human K562/ADR cells at 1 uM after 48 hrs by MTT assay; type: functional, cell-based; summary of the method: as §3
[13] = system: MCF7; assay: Induction of mitochondrial membrane potential depolarization in human MCF7 cells at 8 uM incubated for 2 hrs by JC1 staining; type: functional, cell-based
Summary of the method: (§6)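 MCF-7 cells plated at 1 × 10^5 per well, grown 24 h, then exposed to peptide for 2 h. Mitochondrial membrane potential was assessed with a JC-1 mitochondrial membrane potential kit. Green (monomer) and red (J-aggregate) fluorescence were imaged, with merged orange taken as normal potential.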

[14] = Increase in adriamycin uptake in human K562/ADR cells at 1 uM after 2.5 hrs by fluorescence microscopy; type: ADME, cell-based; summary of the method: as §2
[15] = system: MCF7; assay: Induction of cell membrane alteration in human MCF7 cells at 8 uM incubated for 30 mins by acridine orange/ethidium bromide double staining method; type: functional, cell-based
Summary of the method: (§7)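 MCF-7 cells were plated at 1 × 10^5/well and grown 24 h, then given peptide for 30 min. Cells were washed twice with PBS and stained 10 min in the dark with cold PBS containing acridine orange and ethidium bromide. Excess dye was washed off, then cells were imaged by fluorescence microscopy. Red EB staining marks membrane-compromised cells.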

[16] = Increase in adriamycin uptake in human K562/ADR cells at 1 uM after 2.5 hrs by fluorescence spectrophotometry; type: ADME, cell-based; summary of the method: as §1
[17] = system: MCF7; assay: Anticancer activity against human MCF7 cells after 48 hrs by MTT assay; type: functional, cell-based; details: MCF7, 48 h; summary of the method: as §4
[18] = Drug uptake in cytosol of human MCF7 cells at 8 uM incubated for 5 mins or 30 mins by fluorescein isothiocyanate labeling based fluorescence microscopy; type: ADME, cell-based
Summary of the method: (§8)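 MCF-7 cells were plated at 1 × 10^5/well and grown 24 h, then exposed to FITC-labeled peptides for 5 min or 30 min. Cells were washed three times with cold PBS, and intracellular fluorescence was imaged by fluorescence microscopy.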

[19] = system: K562; assay: Anticancer activity against human K562 cells after 48 hrs by MTT assay; type: functional, cell-based; details: K562, 48 h; summary of the method: as §4
[20] = system: NCI/ADR-RES; assay: Potentiation of adriamycin-induced cytotoxicity against human MCF7/ADR cells at 1 uM after 48 hrs by MTT assay; type: functional, cell-based; summary of the method: as §3
[21] = system: MCF7; assay: Antimigratory activity in human MCF7 cells assessed as inhibition of cell migration at 1 uM incubated for 48 hrs by wound healing assay; type: functional, cell-based
Summary of the method: (§9)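 MCF-7 cells were seeded at 2 × 10^5/well and grown 24 h to 90% confluence. A cell-free gap was scratched, and cells migrated in serum-free medium with peptide for 48 h. Wound closure was photographed at 0 h and 48 h.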

[22] = system: MCF7; assay: Induction of cytochrome c release in human MCF7 cells at 8 uM incubated for 2 hrs by ELISA method (reference value: 364.2 +/- 20.5 ng); type: functional
[23] = Increase in adriamycin uptake in human MCF7/ADR cells at 1 uM after 2.5 hrs by fluorescence spectrophotometry; type: ADME, cell-based; details: nci/adr-res; summary of the method: as §1
[24] = Anticancer activity against human MCF7/ADR cells after 48 hrs by MTT assay; type: functional, cell-based; details: NCI/ADR-RES; summary of the method: as §4
[25] = system: MCF7; assay: Antimigratory activity in human MCF7 cells assessed as inhibition of cell migration at 1 uM incubated for 48 hrs by transwell migration assay; type: functional, cell-based
Summary of the method: (§10)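 Transwell chambers with a porous membrane separating upper and lower compartments. 4 × 10^4 MCF-7 cells were placed in the upper chamber in peptide-containing medium and incubated 48 h. Cells that reached the lower membrane surface were counted.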

[26] = system: MCF7; assay: Induction of cytochrome c release in mitochondria of human MCF7 cells at 8 uM incubated for 2 hrs by ELISA method (reference value: 347.8 +/- 14.5 ng); type: functional
[27] = Increase in adriamycin uptake in human MCF7/ADR cells at 1 uM after 2.5 hrs by fluorescence microscopy; type: ADME, cell-based; details: nci/adr-res; summary of the method: as §2
[28] = system: MCF7; assay: Induction of cytochrome c release in cytoplasm of human MCF7 cells at 8 uM incubated for 2 hrs by ELISA method (reference value: 44.1 +/- 2.7 ng); type: functional
[29] = Anticancer activity against human K562/ADR cells after 48 hrs by MTT assay; type: functional, cell-based; summary of the method: as §4
[30] = Increase in adriamycin uptake in human MCF7/ADR cells at 0.5 uM after 2.5 hrs by fluorescence microscopy; type: ADME, cell-based; details: nci/adr-res; summary of the method: as §2
[31] = system: MCF7; assay: Induction of cell membrane morphology changes in human MCF7 cells at 5 uM incubated for 30 mins by scanning electron microscopy; type: functional, cell-based; summary of the method: as §5
[32] = Increase in adriamycin uptake in human MCF7/ADR cells at 0.5 uM after 2.5 hrs by fluorescence spectrophotometry; type: ADME, cell-based; details: nci/adr-res; summary of the method: as §1
[33] = Drug uptake in cytosol of human MCF7 cells at 5 uM incubated for 5 mins or 30 mins by fluorescein isothiocyanate labeling based fluorescence microscopy; type: ADME, cell-based; summary of the method: as §8
[34] = system: MCF7; assay: Antimigratory activity in human MCF7 cells assessed as inhibition of cell migration at 0.5 uM incubated for 48 hrs by transwell migration assay; type: functional, cell-based; summary of the method: as §10
[35] = system: MCF7; assay: Induction of cytochrome c release in cytoplasm of human MCF7 cells at 5 uM incubated for 2 hrs by ELISA method (reference value: 44.1 +/- 2.7 ng); type: functional
[36] = system: MCF7; assay: Induction of cytochrome c release in extracellular region of human MCF7 cells at 5 uM incubated for 2 hrs by ELISA method (reference value: 15.7 +/- 0.77 ng); type: functional
[37] = system: MCF7; assay: Induction of cell membrane alteration in human MCF7 cells at 5 uM incubated for 30 mins by acridine orange/ethidium bromide double staining method; type: functional, cell-based; summary of the method: as §7
[38] = system: MCF7; assay: Antimigratory activity in human MCF7 cells assessed as inhibition of cell migration at 0.5 uM incubated for 48 hrs by wound healing assay; type: functional, cell-based; summary of the method: as §9
[39] = system: NCI/ADR-RES; assay: Potentiation of adriamycin-induced cytotoxicity against human MCF7/ADR cells at 0.5 uM after 48 hrs by MTT assay; type: functional, cell-based; summary of the method: as §3
[40] = system: MCF7; assay: Induction of cytochrome c release in human MCF7 cells at 5 uM incubated for 2 hrs by ELISA method (reference value: 364.2 +/- 20.5 ng); type: functional
[41] = Increase in adriamycin uptake in human K562/ADR cells at 0.5 uM after 2.5 hrs by fluorescence microscopy; type: ADME, cell-based; summary of the method: as §2
[42] = system: MCF7; assay: Induction of cytochrome c release in mitochondria of human MCF7 cells at 5 uM incubated for 2 hrs by ELISA method (reference value: 347.8 +/- 14.5 ng); type: functional
[43] = Increase in adriamycin uptake in human K562/ADR cells at 0.5 uM after 2.5 hrs by fluorescence spectrophotometry; type: ADME, cell-based; summary of the method: as §1
[44] = system: K562/Adr; assay: Potentiation of adriamycin-induced cytotoxicity against human K562/ADR cells at 0.5 uM after 48 hrs by MTT assay; type: functional, cell-based; summary of the method: as §3
[45] = system: MCF7; assay: Induction of mitochondrial membrane potential depolarization in human MCF7 cells at 5 uM incubated for 2 hrs by JC1 staining; type: functional, cell-based; summary of the method: as §6

## COc1ccc(CCN(C)CCCC(C#N)(c2ccc(OC)c(OC)c2)C(C)C)cc1OC (configuration not stated) [VERAPAMIL]
[1]
  Activity: Active
[2]
  Activity: Active
[3]
  Activity: Active
[4]
  Activity: Active
[5]
  Activity: Active
[6]
  Activity: Active

## H-VKRFKKFFRKLKKKV-NH2
[7]
  Retention_time: 3.22 min
[8]
  IC50: 123 µM
[9]
  Activity: 15 ng
[10]
  Activity: Non-toxic
[11]
  Activity: Active
[12]
  Activity: Active
[13]
  Activity: Active
[14]
  Activity: Active
[15]
  Activity: Active
[16]
  Activity: Active
[17]
  IC50: 8.3 µM
[18]
  Drug uptake: Active
[19]
  IC50: 5.5 µM
[20]
  Activity: Active
[21]
  inhibition: Active
[22]
  Activity: 359.1 ng
[23]
  Activity: Active
[24]
  IC50: 8.6 µM
[25]
  inhibition: Active
[26]
  Activity: 303.2 ng
[27]
  Activity: Active
[28]
  Activity: 59.6 ng
[29]
  IC50: 5.5 µM

## H-VKRFKKFFRKLKKLV-NH2
[7]
  Retention_time: 3.84 min
[30]
  Activity: Active
[8]
  IC50: 77.6 µM
[10]
  Activity: Non-toxic
[31]
  Activity: Active
[32]
  Activity: Active
[17]
  IC50: 3.6 µM
[19]
  IC50: 1.1 µM
[33]
  Drug uptake: Active
[24]
  IC50: 4.4 µM
[34]
  inhibition: Active
[35]
  Activity: 59.9 ng
[36]
  Activity: 14.9 ng
[37]
  Activity: Active
[29]
  IC50: 3.3 µM
[38]
  inhibition: Active
[39]
  Activity: Active
[40]
  Activity: 354.8 ng
[41]
  Activity: Active
[42]
  Activity: 303.8 ng
[43]
  Activity: Active
[44]
  Activity: Active
[45]
  Activity: Active

Source: ChEMBL document CHEMBL3351585, “Design, synthesis and biological evaluation of novel peptides with anti-cancer and drug resistance-reversing activities” (Eur J Med Chem, 2015)
